Laboratory results as given in paper PMC3160560 (Investigational New Drugs, 2010).
pIC50: −log10 of the molar value. Read-outs that look alike come from different tables or passages of the source.

Key:
aurora-A (AURKA) = details: read-out: IC50 aurora-A; cited from earlier work
ret proto-oncogene (RET) = details: read-out: IC50 RET; panel of 32 kinases; cited from earlier work
[1] = molecular target: fms-related tyrosine kinase 3 (FLT3); details: read-out: IC50 FLT3; panel of 32 kinases; cited from earlier work
aurora-C (AURKC) = details: read-out: IC50 aurora-C; cited from earlier work
[2] = test system: histone H3 phosphorylation; experiment: histone H3 phosphorylation in skin biopsies by immunohistochemistry; format: in vivo, human
How it was run: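 Skin biopsies were taken at baseline and 10 min before the end of the first infusion of cycle 1. Phospho-histone H3 was stained by immunohistochemistry, giving the % change in positive cells. AURKB genotypes were compared by t-test/ANOVA.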

[3] = test system: ATP-binding cassette G2 (ABCG2/BCRP); details: in vitro; ref unpublished data (b4), 26; cited from earlier work
[4] = toxicity in first treatment cycle; format: in vivo, human; details: for Neutropenia grade 3–4: No (No. patients) / Neutropenia grade 3–4: Yes (No. patients): cycle 1, RP2D
How it was run: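 Adverse events in cycle 1 were graded by NCI-CTC v3.0. Phase II patients received 330 mg/m2 on days 1, 8 and 15 (6-h) or 500 mg/m2 on days 1 and 15 (24-h) every 28 days. Genotypes were compared by two-sided chi-square.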

[5] = test system: ATP-binding cassette B1 (ABCB1/MDR1); details: in vitro; ref unpublished data (b4), 26; cited from earlier work
[6] = cited from earlier work
aurora-B (AURKB) = details: read-out: IC50 aurora-B; cited from earlier work
[7] = pharmacokinetics in phase I cancer patients; format: in vivo, human
How it was run: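 In the phase I trial, the test compound was given IV on days 1, 8 and 15 every 28 days. Doses were 45–400 mg/m2 by 6-h infusion or 250–330 mg/m2 by 3-h infusion. Blood was sampled on days 1–4, 8, 15–18 and 22 of cycle 1. Clearance (L/hour/m2) came from non-compartmental analysis. Genotypes came from TaqMan assays on blood DNA and were compared by t-test/ANOVA.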

[8] = molecular target: vascular endothelial growth factor receptor 3 (FLT4, VEGFR3); details: read-out: IC50 FLT4 (VEGFR3); panel of 32 kinases; cited from earlier work
[9] = AURKA 91A > T AT, total 6 patients
[10] = AURKA 169G > A GA, total 11 patients
[11] = AURKA 169G > A GG, total 18 patients
[12] = AURKB 893G > A GA, total 8 patients
[13] = FLT3 738C > T CC, total 5 patients
[14] = FLT3 738C > T TT, total 10 patients
[15] = FLT4 1480A > G AG, total 7 patients
[16] = KDR 54G > A AA, total 5 patients
[17] = KDR 54G > A GA, total 16 patients
[18] = KDR 54G > A GG, total 9 patients
[19] = KDR 1192G > A GA, total 3 patients
[20] = KDR −92G > A AG, total 7 patients
[21] = KDR −92G > A GG, total 20 patients
[22] = KDR −604T > C TT, total 6 patients
[23] = RET 135G > A AA, total 3 patients (3 missing)
[24] = RET 135G > A GA, total 8 patients (3 missing)
[25] = RET 37412G > A GA, total 5 patients

Structure (SMILES): CO[C@@H](C(=O)N1Cc2n[nH]c(NC(=O)c3ccc(N4CCN(C)CC4)cc3)c2C1)c1ccccc1 [Danusertib]
decrease in histone H3 phosphorylation ([2]; AURKB 893G > A homozygous wild type genotype (GG), SD 13.3%): 91%
substrate for efflux protein ABCG2 [3]: substrate
Neutropenia grade 3–4: Yes (No. patients) [4, 9]: 4
Neutropenia grade 3–4: No (No. patients) ([4]; AURKA 91A > T TT, total 4 patients): 4
Neutropenia grade 3–4: No (No. patients) [4, 13]: 4
Neutropenia grade 3–4: Yes (No. patients) [4, 14]: 4
Neutropenia grade 3–4: Yes (No. patients) [4, 18]: 4
Neutropenia grade 3–4: No (No. patients) [4, 20]: 4
substrate for efflux protein ABCB1 [5]: substrate
dose linearity of pharmacokinetics ([6]; over the dose-range studied, phase I): linear pharmacokinetics
